For test [1], the target named is T1, Prostaglandin G/H synthase 1 (Ovis aries, UniProt P05979).
T1 sequence (P05979 whole entry): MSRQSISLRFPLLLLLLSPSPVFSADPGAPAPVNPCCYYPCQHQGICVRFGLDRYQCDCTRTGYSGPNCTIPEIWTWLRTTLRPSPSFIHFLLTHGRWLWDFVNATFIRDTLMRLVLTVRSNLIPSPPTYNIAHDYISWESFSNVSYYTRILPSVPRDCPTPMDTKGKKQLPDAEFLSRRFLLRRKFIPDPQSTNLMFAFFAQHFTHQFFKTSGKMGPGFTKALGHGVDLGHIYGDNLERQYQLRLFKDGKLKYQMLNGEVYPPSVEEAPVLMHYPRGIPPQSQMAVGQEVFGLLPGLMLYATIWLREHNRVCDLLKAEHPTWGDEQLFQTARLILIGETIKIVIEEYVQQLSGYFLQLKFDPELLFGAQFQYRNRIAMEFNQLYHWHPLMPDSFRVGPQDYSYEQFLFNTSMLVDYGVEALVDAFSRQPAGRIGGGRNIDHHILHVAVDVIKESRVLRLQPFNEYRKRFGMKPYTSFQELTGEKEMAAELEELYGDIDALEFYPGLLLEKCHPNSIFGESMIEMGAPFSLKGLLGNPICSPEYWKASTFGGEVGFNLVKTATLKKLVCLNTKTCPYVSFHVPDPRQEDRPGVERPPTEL
In words: Inhibition of ovine COX1 pre-incubated for 10 mins before arachidonic acid substrate addition by enzyme immunoassay. A digest of the protocol:
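Ovine COX-1 pre-incubated with inhibitor for 10 min at 37 °C, then 5 μM arachidonic acid for 2 min at 37 °C. Stopped with HCl; PGH2 reduced to PGF2α with SnCl2 and measured by competitive EIA (PG antibody, PG-acetylcholinesterase conjugate), absorbance at 412 nm.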

Test [2] has as its target T2, Prostaglandin G/H synthase 2 (Homo sapiens, UniProt P35354).
T2 sequence (P35354 whole entry): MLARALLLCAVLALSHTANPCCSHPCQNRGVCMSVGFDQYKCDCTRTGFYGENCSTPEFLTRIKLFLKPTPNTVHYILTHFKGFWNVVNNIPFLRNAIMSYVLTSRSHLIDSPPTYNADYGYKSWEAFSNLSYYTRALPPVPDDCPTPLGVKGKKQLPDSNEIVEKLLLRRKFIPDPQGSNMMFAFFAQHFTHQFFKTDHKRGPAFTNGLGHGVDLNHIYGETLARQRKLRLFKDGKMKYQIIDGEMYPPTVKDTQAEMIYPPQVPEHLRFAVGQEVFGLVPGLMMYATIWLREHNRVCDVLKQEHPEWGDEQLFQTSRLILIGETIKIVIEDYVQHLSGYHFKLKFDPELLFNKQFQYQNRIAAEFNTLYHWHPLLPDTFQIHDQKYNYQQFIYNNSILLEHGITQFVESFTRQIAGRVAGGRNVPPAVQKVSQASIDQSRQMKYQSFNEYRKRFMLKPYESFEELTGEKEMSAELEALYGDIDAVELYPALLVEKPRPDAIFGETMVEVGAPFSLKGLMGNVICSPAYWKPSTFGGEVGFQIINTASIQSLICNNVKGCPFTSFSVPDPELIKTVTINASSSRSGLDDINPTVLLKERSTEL
The test is described as follows: Inhibition of human COX2 pre-incubated for 10 mins before substrate addition by enzyme immunoassay.

Test [3] concerns the target T3, Fatty-acid amide hydrolase 1 (Rattus norvegicus, UniProt P97612).
T3 sequence (P97612 whole entry): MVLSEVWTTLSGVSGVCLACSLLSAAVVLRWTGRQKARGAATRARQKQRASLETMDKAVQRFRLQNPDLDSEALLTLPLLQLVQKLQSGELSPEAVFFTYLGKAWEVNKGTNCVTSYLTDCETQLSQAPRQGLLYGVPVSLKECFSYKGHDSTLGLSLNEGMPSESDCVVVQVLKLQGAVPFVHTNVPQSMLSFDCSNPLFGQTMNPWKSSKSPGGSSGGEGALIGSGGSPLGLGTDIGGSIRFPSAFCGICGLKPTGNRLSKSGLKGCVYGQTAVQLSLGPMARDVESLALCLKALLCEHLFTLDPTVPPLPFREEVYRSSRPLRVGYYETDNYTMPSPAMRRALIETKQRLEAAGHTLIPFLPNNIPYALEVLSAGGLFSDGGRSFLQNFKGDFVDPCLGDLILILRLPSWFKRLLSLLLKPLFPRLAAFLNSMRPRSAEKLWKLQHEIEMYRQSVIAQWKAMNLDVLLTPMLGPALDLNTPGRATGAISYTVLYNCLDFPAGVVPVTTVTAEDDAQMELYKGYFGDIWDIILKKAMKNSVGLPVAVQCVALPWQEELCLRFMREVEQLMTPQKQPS
In words: Inhibition of FAAH in rat brain homogenates pre-incubated for 10 mins before addition of [3H]anandamide and [3H]AEA substrates for 30 mins by liquid scintillation counting. The format is tissue-based. The method, boiled down:
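Rat whole-brain homogenate (50 ug protein/sample) in 50 mM TRIS pH 7.4, 0.05 % fatty acid free BSA; inhibitor pre-incubated 10 min, then 1 uM unlabelled AEA plus 0.6 nM [3H]-AEA added for 30 min at 37°C. Stopped with cold 1:1 CHCl3/MeOH; aqueous phase counted.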

For 36 molecules, IC50 results are on record in ChEMBL document CHEMBL2169800 (J Med Chem, 2012).

Where only a bound is given, the exact number is not on record here.

The IC50 is the midpoint of a concentration-inhibition curve. Consider `CCCCNC(=O)n1c2ccc(Cl)cc2c2ccc(C(C)C(=O)O)cc21` (racemic), for which the IC50 in test [1], in test [2] and in test [3] (read-out: IC50) was more than 100 µM in each case.

In the case of `CCCCCCS(=O)(=O)n1c2ccc(Cl)cc2c2ccc(C(C)C(=O)O)cc21` (racemic), the IC50 is more than 100 µM in test [1], more than 100 µM in test [2] and 50.3 µM in test [3] (read-out: IC50).

For the molecule `CC(=O)n1c2ccc(Cl)cc2c2ccc(C(C)C(=O)O)cc21` (racemic), the IC50 in test [1], in test [2] and in test [3] (read-out: IC50) was more than 100 µM each time.

As to `C[C@H](C(=O)O)c1ccc2c3cc(Cl)ccc3n(C(=O)c3cocn3)c2c1`, the IC50 in test [1] was 4.1 µM; in test [2] it was 2.5 µM; in test [3] (read-out: IC50) it was more than 100 µM.

Regarding `CC(C(=O)O)c1ccc2c3cc(Cl)ccc3n(C(=O)c3ccccc3)c2c1` (racemic), the IC50 in test [1] is more than 100 µM; in test [2], more than 100 µM; in test [3] (read-out: IC50), 25.4 µM.

As to `CC(C(=O)O)c1ccc2c3cc(Cl)ccc3n(C(=O)c3ccccc3Cl)c2c1` (racemic), the values for the IC50 in test [1], in test [2] and in test [3] (read-out: IC50) were more than 100 µM, more than 100 µM and 59.6 µM, respectively.

On to `CC(C(=O)O)c1ccc2c3cc(Cl)ccc3n(C(=O)c3cccc(Cl)c3)c2c1` (racemic), for which the IC50 in test [1] is more than 100 µM; in test [2] it was more than 100 µM; in test [3] (read-out: IC50) it was 20.1 µM.

With `COc1ccc(C(=O)n2c3ccc(Cl)cc3c3ccc(C(C)C(=O)O)cc32)cc1` (racemic), the IC50 was more than 100 µM in test [1], more than 100 µM in test [2] and 10.6 µM in test [3] (read-out: IC50).

On to `CC(C(=O)O)c1ccc2c3cc(Cl)ccc3n(C(=O)c3ccc(Cl)c(Cl)c3)c2c1` (racemic), for which the concentration for half-maximal inhibition (IC50) in test [1], in test [2] and in test [3] (read-out: IC50) was more than 100 µM in each case.

As to `CC(C(=O)O)c1ccc2c3cc(Cl)ccc3n(C(=O)Nc3ccc(Cl)cc3)c2c1` (racemic), the IC50 was 41.3 µM in test [1], more than 100 µM in test [2] and 102 µM in test [3] (read-out: IC50).

As for `CC(C(=O)O)c1ccc2c3cc(Cl)ccc3n(C(=O)c3cscn3)c2c1` (racemic), the half-inhibitory concentration (IC50) in test [1], in test [2] and in test [3] (read-out: IC50) was more than 100 µM throughout.

For the molecule `C[C@@H](C(=O)O)c1ccc2c3cc(Cl)ccc3n(C(=O)c3cocn3)c2c1`, the IC50 in test [1] is more than 100 µM; in test [2] it was more than 100 µM; in test [3] (read-out: IC50), 53.2 µM.

`CC(C)Cc1ccc(C(C)C(=O)O)cc1` (stereo not given) [IBUPROFEN]: the IC50 result in test [3] is “Not Active”.

For `COc1ccc(Cn2c3ccc(Cl)cc3c3ccc(C(C)C(=O)O)cc32)cc1` (racemic), the IC50 in test [1] is more than 100 µM; in test [2], more than 100 µM; in test [3] (read-out: IC50), 8.4 µM.

In the case of `CC(C(=O)O)c1ccc2c3cc(Cl)ccc3n(S(=O)(=O)c3ccc(Cl)cc3)c2c1` (racemic), the IC50 in test [1] was more than 100 µM; in test [2], more than 100 µM; in test [3] (read-out: IC50), 4.8 µM.

For the molecule `CC(C(=O)O)c1ccc2c3cc(Cl)ccc3n(Cc3ccc(Cl)cc3)c2c1` (racemic), the IC50 was more than 100 µM in test [1], more than 100 µM in test [2] and 10.2 µM in test [3] (read-out: IC50).

As for `CC(C(=O)O)c1ccc2c3cc(Cl)ccc3n(C(=O)c3cocn3)c2c1` (racemic), the values for the IC50 in test [1], in test [2] and in test [3] (read-out: IC50) were 30 µM, 27.8 µM and 84.8 µM, respectively.

Consider `CC(C(=O)O)c1ccc2c3cc(Cl)ccc3n(C)c2c1` (racemic), for which the IC50 in test [1] is more than 100 µM; in test [2], more than 100 µM; in test [3] (read-out: IC50), 15.5 µM.

As for `CC(C(=O)O)c1ccc2c3cc(Cl)ccc3n(Cc3ccccc3)c2c1` (racemic), the IC50 is more than 100 µM in test [1], more than 100 µM in test [2] and 23.3 µM in test [3] (read-out: IC50).

For `CNC(=O)n1c2ccc(Cl)cc2c2ccc(C(C)C(=O)O)cc21` (racemic), the IC50 in test [1], in test [2] and in test [3] (read-out: IC50) was more than 100 µM throughout.

On to `CC(C(=O)O)c1ccc2c3cc(Cl)ccc3n(Cc3ccc(C#N)cc3)c2c1` (racemic), for which the IC50 in test [1] is more than 100 µM; in test [2], more than 100 µM; in test [3] (read-out: IC50), 33.4 µM.

As to `C[C@@H](C(=O)O)c1ccc2c(c1)[nH]c1ccc(Cl)cc12`, the IC50 in test [1] was more than 100 µM.

The molecule `C[C@H](C(=O)O)c1ccc2c(c1)[nH]c1ccc(Cl)cc12` showed an IC50 in test [1] of 5.6 µM.

Consider `COC(=O)C(C)c1ccc2c(c1)[nH]c1ccc(Cl)cc12` (racemic), for which the IC50 was more than 100 µM in test [1], more than 100 µM in test [2] and 22.1 µM in test [3] (read-out: IC50).

Regarding `CC(C(=O)O)c1ccc2c3cc(Cl)ccc3n(C(=O)c3cnc[nH]3)c2c1` (racemic), the results for the IC50 in test [1], in test [2] and in test [3] (read-out: IC50) were 12.8 µM, more than 100 µM and 5.6 µM, respectively.

With `CCCCCCN(C)C(=O)n1c2ccc(Cl)cc2c2ccc(C(C)C(=O)O)cc21` (racemic), the IC50 in test [1], in test [2] and in test [3] (read-out: IC50) was more than 100 µM each time.

With `C[C@H](C(=O)O)c1ccc2c3cc(Cl)ccc3n(C(=O)c3ccc(Cl)cc3)c2c1`, the results for the IC50 in test [1], in test [2] and in test [3] (read-out: IC50) were 45 µM, 46.5 µM and more than 100 µM, respectively.

With `CCCCCCNC(=O)n1c2ccc(Cl)cc2c2ccc(C(C)C(=O)O)cc21` (racemic), the concentration for half-maximal inhibition (IC50) in test [1] was more than 100 µM; in test [2] it was more than 100 µM; in test [3] (read-out: IC50), 3.2 µM.

For `COc1cccc(Cn2c3ccc(Cl)cc3c3ccc(C(C)C(=O)O)cc32)c1` (racemic), the figures for the IC50 in test [1], in test [2] and in test [3] (read-out: IC50) were more than 100 µM, more than 100 µM and 32.5 µM, respectively.

`CC(C(=O)O)c1ccc2c3cc(Cl)ccc3n(C(=O)c3ccc(Cl)cc3)c2c1` (racemic): the IC50 stood at 74.3 µM in test [1], 72.3 µM in test [2] and 22 µM in test [3] (read-out: IC50).

On to `CC(C(=O)O)c1ccc2c3cc(Cl)ccc3n(C(=O)c3ccc(F)cc3)c2c1` (racemic), for which the IC50 in test [1] was more than 100 µM; in test [2] it was more than 100 µM; in test [3] (read-out: IC50), 30.9 µM.

Consider `CC(C(=O)NCCO)c1ccc2c(c1)[nH]c1ccc(Cl)cc12` (racemic), for which the IC50 in test [1], in test [2] and in test [3] (read-out: IC50) was more than 100 µM each time.

In turn, `CC(C(=O)O)c1ccc2c(c1)[nH]c1ccc(Cl)cc12` (racemic) [CARPROFEN] returned an IC50 in test [1] of 22.3 µM.

As to `CCCCCCOC(=O)n1c2ccc(Cl)cc2c2ccc(C(C)C(=O)O)cc21` (racemic), the IC50 is 17.2 µM in test [1], more than 100 µM in test [2] and 31.6 µM in test [3] (read-out: IC50).

Regarding `CCCCCCCCNC(=O)n1c2ccc(Cl)cc2c2ccc(C(C)C(=O)O)cc21` (racemic), the figures for the IC50 in test [1], in test [2] and in test [3] (read-out: IC50) were 15.4 µM, more than 100 µM and 26.8 µM, respectively.

As for `CC(C(=O)O)c1ccc2c3cc(Cl)ccc3n(C(=O)NC3CCCCC3)c2c1` (racemic), the 50% inhibitory concentration (IC50) in test [1], in test [2] and in test [3] (read-out: IC50) was more than 100 µM each time.
